Results published in ChEMBL document CHEMBL4765486, “Novel Nonsecosteroidal Vitamin D Receptor Modulator Combined with Gemcitabine Enhances Pancreatic Cancer Therapy through Remodeling of the Tumor Microenvironment” (J Med Chem, 2021).
Calls of active or inactive are those of the source.

Tests used:
[1] = Cytotoxicity against rat LTC-14 cells assessed as reduction in cell proliferation incubated for 24 hrs by MTT assay; format: cell-based; conditions: LTC-14, 24 h
[2] = tested on: LTC-14; assay: Inhibition of rat LTC-14 cells activation assessed decrease in TGF-beta1 induced Acta2 mRNA expression at 0.5 uM incubated for 24 hrs by q-PCR analysis; format: functional, cell-based
Procedure, shortened: (§1)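 Immortalized rat PSC line LTC-14, about 1×10^5 cells per well, was grown 24 h at 37 °C in 5% CO2. Cells then received compound (0.5 μM) plus TGF-β1 for 24 h; TGF-β1 is stated as 0.5 ng/mL in the text and 5 ng/mL in the methods. Col1a1 and Acta2 mRNA were measured by RT-qPCR. Mean ± SD versus TGF-β1 alone.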

[3] = tested on: LTC-14; assay: Inhibition of rat LTC-14 cells activation assessed decrease in TGF-beta1 induced collagen 1 protein expression at 0.5 uM incubated for 24 hrs by Western blot analysis; format: functional, cell-based
Procedure, shortened: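 LTC-14 cells were treated for 24 h with compound (0.5 μM) plus TGF-β1 (0.5 ng/mL in the text, 5 ng/mL in the methods). Lysates were run on 10% SDS-PAGE, transferred to PVDF and probed with rabbit anti-collagen I, with β-actin as reference. Bands were quantified by densitometry versus TGF-β1 alone.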

[4] = molecular target: T1, Vitamin D3 receptor (Homo sapiens) (UniProt P11473); assay: Binding affinity to VDR (unknown origin) at 1 uM by fluorescence polarization assay relative to calcipotriol
T1 sequence (whole entry): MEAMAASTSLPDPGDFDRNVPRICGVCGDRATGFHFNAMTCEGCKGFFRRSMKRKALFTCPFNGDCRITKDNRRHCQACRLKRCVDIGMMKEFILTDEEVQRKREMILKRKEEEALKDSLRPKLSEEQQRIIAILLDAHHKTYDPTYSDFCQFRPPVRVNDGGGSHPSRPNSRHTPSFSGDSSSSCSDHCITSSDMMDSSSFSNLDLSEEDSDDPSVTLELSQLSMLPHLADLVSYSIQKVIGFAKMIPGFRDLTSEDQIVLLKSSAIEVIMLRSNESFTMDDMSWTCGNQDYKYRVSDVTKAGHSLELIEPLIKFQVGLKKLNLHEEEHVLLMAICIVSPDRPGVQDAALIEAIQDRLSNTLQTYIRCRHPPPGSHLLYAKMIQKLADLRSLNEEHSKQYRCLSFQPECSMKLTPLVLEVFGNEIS
Procedure, shortened: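 PolarScreen VDR competitor fluorescence polarization assay with compounds at 1 μM in triplicate. Read-out used 535 nm excitation and 590 nm emission filters.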

[5] = tested on: LTC-14; assay: Inhibition of rat LTC-14 cell activation assessed decrease in TGF-beta1 induced Colla1 mRNA expression at 0.5 uM incubated for 24 hrs by q-PCR analysis; format: functional; procedure, shortened: as §1

Row | SMILES | IC50 [1] [µM] | inhibition [2] | inhibition [3] | RBA ([4]; filed as agonist) [%] | inhibition [5] | RBA [4]
1 | CCN(CC)CCNC(=O)c1cc(C(CC)(CC)c2ccc(OCCCCC(O)(CC)CC)c(C)c2)cn1CC | > 10 | Active | Active | 41 | Active | –
2 | CCN(CC)CCCNC(=O)c1cc(C(CC)(CC)c2ccc(OCCCC(O)(CC)CC)c(C)c2)cn1CC | > 10 | Active | Active | 46 | Active | –
3 | CCn1c(C(=O)NCCN(C)C)ccc1C(CC)(CC)c1ccc(OCCC(C)(C)O)c(C)c1 | > 10 | Active | Active | 48 | Active | –
4 | CCn1cc(C(CC)(CC)c2ccc(OCC(C)O)c(C)c2)cc1C(=O)NCCCN1CCOCC1 (stereo not given) | > 10 | Active | Active | 71 | Active | –
5 | CCN(CC)CCCNC(=O)c1cc(C(CC)(CC)c2ccc(OCCCC(C)(C)O)c(C)c2)cn1CC | > 10 | Active | Active | – | Active | 24%
6 | CCN(CC)CCCNC(=O)c1ccc(C(CC)(CC)c2ccc(OCCCCC(O)(CC)CC)c(C)c2)n1CC | > 10 | Active | Active | – | Active | inactive
7 | CCn1c(C(=O)NCC2CCOCC2)ccc1C(CC)(CC)c1ccc(OCCC(C)(C)O)c(C)c1 | > 10 | Active | Active | 77 | Active | –
8 | CCn1cc(C(CC)(CC)c2ccc(OCC(C)O)c(C)c2)cc1C(=O)NCC1CCCO1 (stereo not given) | > 10 | Active | Active | 60 | Active | –
9 | CCN(CC)CCCNC(=O)c1ccc(C(CC)(CC)c2ccc(OCCCCCC(O)(CC)CC)c(C)c2)n1CC | > 10 | Active | Active | – | Active | 33%
10 | CCN(CC)CCCNC(=O)c1cc(C(CC)(CC)c2ccc(OCCCCC(C)(C)O)c(C)c2)cn1CC | > 10 | Active | Active | – | Active | 33%
11 | CCn1cc(C(CC)(CC)c2ccc(OCC(C)O)c(C)c2)cc1C(=O)NCC1CCOCC1 (stereo not given) | > 10 | Active | Active | 67 | Active | –
12 | CCN(CC)CCCNC(=O)c1ccc(C(CC)(CC)c2ccc(OCCCCCC(C)(C)O)c(C)c2)n1CC | > 10 | Active | Active | – | Active | 20%
13 | CCn1cc(C(CC)(CC)c2ccc(OCC(C)O)c(C)c2)cc1C(=O)NCCN1CCOCC1 (stereo not given) | > 10 | Active | Active | – | Active | 36%
14 | CCN(CC)CCCNC(=O)c1ccc(C(CC)(CC)c2ccc(OCC(C)O)c(C)c2)n1CC (stereo not given) | > 10 | Active | Active | – | Active | 30%
15 | CCn1cc(C(CC)(CC)c2ccc(OCC(C)O)c(C)c2)cc1C(=O)NCCN(C)C (stereo not given) | > 10 | Active | Active | 70 | Active | –
16 | CCn1c(C(=O)NCCCN2CCOCC2)ccc1C(CC)(CC)c1ccc(OCCC(C)(C)O)c(C)c1 | > 10 | Active | Active | 63 | Active | –
17 | CCn1cc(C(CC)(CC)c2ccc(OCC(C)O)c(C)c2)cc1C(=O)NCCCN1CCN(C)CC1 (stereo not given) | > 10 | Active | Active | 62 | Active | –
18 | CCN(CC)CCCNC(=O)c1cc(C(CC)(CC)c2ccc(OCC(O)C3CC3)c(C)c2)cn1CC (stereo not given) | > 10 | Active | Active | 40 | Active | –

Row | SMILES | IC50 [1] [µM] | inhibition [2] | inhibition [3] | RBA ([4]; filed as agonist) [%] | inhibition [5] | RBA [4]
19 | CCN(CC)CCCNC(=O)c1cc(C(CC)(CC)c2ccc(OCC(C)O)c(C)c2)cn1CC (stereo not given) | > 10 | Active | Active | 78 | Active | –
20 | CCCC(O)(CCC)CCOc1ccc(C(CC)(CC)c2ccc(C(=O)NCCCN(CC)CC)n2CC)cc1C | > 10 | Active | Active | 54 | Active | –
21 | CCN(CC)CCCNC(=O)c1ccc(C(CC)(CC)c2ccc(OCCCCC(C)(C)O)c(C)c2)n1CC | > 10 | Active | Active | – | Active | 26%
22 | CCC(O)COc1ccc(C(CC)(CC)c2cc(C(=O)NCCCN(CC)CC)n(CC)c2)cc1C (stereo not given) | > 10 | Active | Active | 64 | Active | –
23 | CCN(CC)CCCNC(=O)c1cc(C(CC)(CC)c2ccc(OCC(O)c3ccccc3)c(C)c2)cn1CC (stereo not given) | > 10 | Active | Active | 59 | Active | –
24 | CCCC(O)(CCC)CCCCOc1ccc(C(CC)(CC)c2ccc(C(=O)NCCCN(CC)CC)n2CC)cc1C | > 10 | Active | Active | 64 | Active | –
25 | CCN(CC)CCCNC(=O)c1ccc(C(CC)(CC)c2ccc(OCCCC(C)(C)O)c(C)c2)n1CC | > 10 | Active | Active | – | Active | 33%
26 | CCN(CC)CCCNC(=O)c1ccc(C(CC)(CC)c2ccc(OCC(O)C3CC3)c(C)c2)n1CC (stereo not given) | > 10 | Active | Active | – | Active | 39%
27 | CCN(CC)CCNC(=O)c1ccc(C(CC)(CC)c2ccc(OCCCC(O)(CC)CC)c(C)c2)n1CC | > 10 | Active | Active | – | Active | 38%
28 | CCn1c(C(=O)NCCN2CCOCC2)ccc1C(CC)(CC)c1ccc(OCCC(C)(C)O)c(C)c1 | > 10 | Active | Active | – | Active | 18%
29 | CCN(CC)CCCNC(=O)c1cc(C(CC)(CC)c2ccc(OCCCCCC(C)(C)O)c(C)c2)cn1CC | > 10 | Active | Active | – | Active | inactive
30 | CCC(O)COc1ccc(C(CC)(CC)c2ccc(C(=O)NCCCN(CC)CC)n2CC)cc1C (stereo not given) | > 10 | Active | Active | – | Active | 28%
31 | CCn1c(C(=O)NCC2CCCO2)ccc1C(CC)(CC)c1ccc(OCCC(C)(C)O)c(C)c1 (stereo not given) | > 10 | Active | Active | 59 | Active | –
32 | CCN(CC)CCNC(=O)c1cc(C(CC)(CC)c2ccc(OCCC(O)(CC)CC)c(C)c2)cn1CC | > 10 | Active | Active | 80 | Active | –
33 | CCN(CC)CCCNC(=O)c1cc(C(CC)(CC)c2ccc(OCCCCCC(O)(CC)CC)c(C)c2)cn1CC | > 10 | Active | Active | – | Active | 32%
34 | CCn1c(C(=O)NCCCN2CCN(C)CC2)ccc1C(CC)(CC)c1ccc(OCCC(C)(C)O)c(C)c1 | > 10 | Active | Active | 54 | Active | –
35 | CCN(CC)CCCNC(=O)c1cc(C(CC)(CC)c2ccc(OCCC(C)(C)O)c(C)c2)cn1CC | > 10 | Active | Active | 67 | Active | –
36 | CCN(CC)CCCNC(=O)c1cc(C(CC)(CC)c2ccc(OCCC(O)(CC)CC)c(C)c2)cn1CC | > 10 | Active | Active | 51 | Active | –
